# FGF22 binding: binders of human FGF22 protein, primary screen, FGF22 synaptogenesis inhibitor project, biophysical, thermal shift, single point | recombinant FGF22 thermal shift, SYPRO orange fluorescence; percent of sucrose octasulfate shift, DMSO zero | actives 1.5% (n = 340,000) | AID 651658, 2012 | activity (Tm shift, normalised), % at 9.99 µM | Fibroblast growth factor 22 (Homo sapiens), Q9HCT0;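 active means mean Tm shift, scaled 0 neutral to 100 positive control, at about 1.3% or above, every replicate too, limit read from the data; inconclusive means no clear call, values can overlap the other calls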
# Target sequence (Q9HCT0 whole entry, looked up): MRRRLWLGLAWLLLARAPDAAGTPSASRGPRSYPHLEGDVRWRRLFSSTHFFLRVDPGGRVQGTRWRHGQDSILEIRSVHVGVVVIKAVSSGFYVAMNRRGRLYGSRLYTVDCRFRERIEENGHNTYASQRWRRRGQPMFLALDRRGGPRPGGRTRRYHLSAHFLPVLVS
# EWS-Fli inh: EWS/Fli-driven NR0B1 reporter inhibitors, primary screen, A673 cells, NR0B1 luciferase, luminescence, MLPCN library; viability-normalised; inhibition, % at 12.6 µM; actives 0.67% (n = 350,000); AID 651661, 2012;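 active means mean inhibition of at least 50% after viability correction, with every replicate also passing that limit; inconclusive means mean reaches 50% but only one of two replicates passes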;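 further: firefly luciferase signal divided by Alamar Blue viability fluorescence both relative to DMSO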
# FN deposit inh: inhibitors of fibronectin matrix deposition, primary screen, AH1F cells, Alexa488-fibronectin fluorescence, plate reader. AH1F fibroblasts, overnight. inhibition, % at 12.6 µM. AID 743247, 2014. actives 0.086% (n = 350,000);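 active means mean inhibition across replicates of 30% or more, regardless of how many single replicates reach that level; inconclusive means mean under 30% yet at least half of replicates reach 30%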;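 further: positive control wells lacked labelled fibronectin entirely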
#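 Assay system: AH1F fibroblasts assembling fluorescent fibronectin matrix; Amount: 10000 AH1F cells per well; Buffer or medium: DMEM, 2% serum; Probe or stimulus: Alexa488-fibronectin, 24 nM final in well; Doses: single compound dose, delivered by pin transfer; Incubation: 1 h adhesion, overnight exposure; Measured by: fluorescence 485/525 nm; Read-out: fibronectin deposition inhibition.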
# HIV Env fusion: inhibitors of HIV-1 Env-driven cell-cell fusion, primary screen, HeLa-JRFL effector, CEM21 target cells, luciferase. inhibition, % at 12.3 µM. actives 1.1% (n = 360,000);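 active means mean replicate inhibition score of at least 50 and every replicate individually at or above 50; inconclusive means only one of the two criteria met; inactive means mean below 50 and not all replicates reaching 50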;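 further: 0% = plate neutral controls and 100% = maraviroc near 300 nM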
# PGC1a acetyl inh: inhibitors of PGC1a acetylation signal, primary screen, cell-based, U2OS, AlphaScreen, inhibitor mode; inhibition, % at 15.6 µM; actives 0.17% (n = 350,000); AlphaScreen anti-acetyl-lysine; with virally co-expressed GCN5 acetyltransferase;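 active means every replicate shows inhibition of at least 40%; inconclusive means mean inhibition at least 40% but some replicate below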;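 further: 0% = neutral control wells and 100% = positive control wells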
# PAX8 reporter: inhibitors of PAX8-driven TPO luciferase reporter, primary screen, RMG-I cells, single concentration | actives 1.2% (n = 360,000) | inhibition, % at 12.6 µM | SteadyGlo, 24 h | AID 652154, 2013;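 active means mean replicate inhibition at least 60% with every replicate also reaching 60%; inconclusive means only one of the two criteria is met; inactive means mean below 60% and not all replicates reaching 60%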;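 further: luciferase light reporting Pax8 driven TPO promoter activity; plate controls were median of neutral control wells for no effect and mitoxantrone controls for full effect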
# The depositor's hits bear a star; ? = inconclusive; · = no result shown; [ ] = dose if it differs, or a comment. Only some compounds are listed: those with a hit (about 3.1% of all), similar ones and a draw of the others.
SMILES,FGF22 binding,EWS-Fli inh,FN deposit inh,HIV Env fusion,PGC1a acetyl inh,PAX8 reporter
O=c1[nH][nH]cc1C=Nc1ccccc1O,·,·,·,72*,·,22
C[C@@H]1CN([C@H](C)CO)C(=O)c2cc(NC(=O)Nc3ccccc3)ccc2O[C@@H](C)CCCCO[C@@H]1CN(C)C(=O)Cc1ccccc1,0,-13,-3,4[16.7 µM],-3,-3
Cc1noc(C)c1NC(=O)Nc1ccc2c(c1)C(=O)N([C@@H](C)CO)C[C@@H](C)[C@@H](CN(C)S(=O)(=O)c1cn(C)cn1)O2,0,0,·,·,13,·
Cc1ccc(C(=O)O/N=C(\N)c2ccccn2)c(C)c1,0,77*,-3,·,·,·
COCCNC(=O)CCc1c(C)nc2c(c(C)nn2-c2ccc(C)c(C)c2)c1C,0,4,4,15,78*,1
CO[C@@H]1CN(C)C(=O)c2cc(NC(C)=O)ccc2OC[C@@H](C)N(C(=O)c2ccccc2F)C[C@H]1C,0,-4,1,·,-2,·
O=C(N[C@@H]1CC[C@@H](CC(=O)N2CCCCC2)O[C@H]1CO)c1ccc2c(c1)OCO2,0,-3,·,-2[16.7 µM],4,0
C[C@@H]1CCCCO[C@H](CN(C)C(=O)C2CCCCC2)[C@@H](C)CN([C@H](C)CO)C(=O)c2cc(NC(=O)Nc3ccc(C(F)(F)F)cc3)ccc2O1,0,-9,·,5[16.7 µM],5,·
O=C(C[C@@H]1C[C@@H]2c3cc(NS(=O)(=O)c4ccc(F)cc4)ccc3O[C@@H]2[C@H](CO)O1)NCCc1ccccc1,0,1,·,8[16.7 µM],-8,2
COc1ccc(NS(=O)(=O)c2cc(NC(=O)c3ccc(=O)[nH]n3)ccc2C)cc1,0,56*,8,10,-13,26
C[C@H](CO)N1C[C@H](C)[C@H](CN(C)Cc2ccncc2)Oc2ccc(NC(=O)c3ccncc3)cc2C1=O,0,-1,·,-23[16.7 µM],1,-6
N#C[C@@H]1[C@@H](c2ccc(-c3ccccc3)cc2)[C@@H](CO)N1C(=O)Cc1ccncc1,0,-11,11,-30[16.7 µM],63*,68*
Cc1nn(Cc2c(F)c(F)c(F)c(F)c2F)c(C)c1NC(=O)c1ccc(COc2ccc(F)cc2)o1,·,·,12,67*,1,·
COc1ccc(OC)c(Nc2cc(C)nc3ccc(C)cc23)c1,0,57*,18,11,-11,30
Cc1noc(C)c1NC(=O)Nc1ccc2c(c1)C(=O)N([C@H](C)CO)C[C@@H](C)[C@@H](CN(C)S(=O)(=O)c1ccccc1)OCCCC[C@H](C)O2,·,-1,6,-41[16.7 µM],0,-19
COCCNC(=O)C[C@H]1C[C@H]2c3cc(NC(=O)c4cccnc4)ccc3O[C@H]2[C@H](CO)O1,0,7,1,-2[16.7 µM],9,4
CNC(=O)C[C@@H]1CC[C@H]2[C@@H](COC[C@@H](O)CN2C(=O)c2ccc3c(c2)OCO3)O1,0,·,4,·,8,·
O=C1N=c2ccccc2=C1c1sc(=S)n(NC(=O)c2cccc(O)c2)c1O,17*,16,13,1,·,19
Cc1cccc(NC(=O)CN2C(=O)N/C(=C/c3ccc(-c4cccc(C(=O)O)c4C)o3)C2=O)c1,43*,-1,-10,7,2,-1
Cc1ccc(C(=O)CNc2cccc([N+](=O)[O-])c2)cc1,43*,-30,17,4,-6,9
O=C(CSc1nnc2ccccn12)c1ccc(Cl)cc1,43*,-14,-2,-29,9,-29
Nc1ccc(CSc2ccccc2)cc1,43*,-33,4,-17,13,-116
COc1ccc(CC2(CO)CCN(Cc3cnc(-c4ccccc4C)nc3)CC2)cc1,44*,10,9,1,-6,13
O=C(C[C@H]1C[C@@H]2c3cc(NS(=O)(=O)c4ccc(F)cc4)ccc3O[C@@H]2[C@H](CO)O1)NCCc1ccccc1,0,-4,·,75*[16.7 µM],-10,-5
CCN1CCN(C(c2cccnc2)c2c(NC(=O)c3ccco3)sc(C)c2C)CC1 (stereo unspecified),0,4,7,·,-5,8
SMILES,FGF22 binding,EWS-Fli inh,FN deposit inh,HIV Env fusion,PGC1a acetyl inh,PAX8 reporter
COC(=O)Nc1ccc(S(=O)(=O)Nc2ccc(C(=O)O)cc2)cc1,43*,13,-8,-1,·,-15
CNC[C@H]1Oc2ccc(NS(C)(=O)=O)cc2CC(=O)N([C@H](C)CO)C[C@@H]1C,·,-9,·,8[16.7 µM],7,-23
O=C(CC1SC(=Nc2cccc3ccccc23)N(Cc2ccccn2)C1=O)Nc1ccccc1Br (stereo unspecified),0,5,5,·,·,96*
Cc1ccc(S(=O)(=O)Nc2ccc3c(c2)CC(=O)N([C@@H](C)CO)C[C@H](C)[C@@H](CN(C)Cc2ccc4c(c2)OCO4)O3)cc1,0,3,·,·,-4,10
O=C(O)c1ccc2c(=O)n3c(nc2c1)/C(=C/c1ccc(C(F)(F)F)cc1)CC3,0,7,-13,-3,-3,1
CC(C)CC#Cc1ccc2c(c1)O[C@@H](CN(C)C(=O)c1ccccn1)[C@@H](C)CN([C@@H](C)CO)S2(=O)=O,0,9,·,0[16.7 µM],-15,·
Cc1ccccc1S(=O)(=O)N1CC[C@@H]2[C@@H](CO)Nc3ccc(C#Cc4ccccc4)cc3[C@@H]21,0,1,2,·,20,-8
Nc1nonc1C(=O)NCCNCc1c(OCc2ccccc2F)ccc2ccccc12,·,·,·,103*,-19,·
COc1ccc(NC(=O)Nc2ccc3c(c2)C(=O)N([C@H](C)CO)C[C@H](C)[C@@H](CN(C)Cc2ccncc2)O3)cc1,0,4,·,·,3,32
COC(=O)c1cc(C(=O)c2ccc(C(C)(C)C)cc2)c[nH]1,0,-95,43*,-2,·,-76
Cc1noc(C)c1NC(=O)Nc1ccc2c(c1)C(=O)N([C@@H](C)CO)C[C@@H](C)[C@@H](CN(C)C(=O)Nc1ccc3c(c1)OCO3)O2,-1,-7,·,1[16.7 µM],14,-44
C[C@@H]1CCCCO[C@@H](CN(C)Cc2ccncc2)[C@H](C)CN([C@H](C)CO)C(=O)c2cc(NC(=O)Nc3ccc(C(F)(F)F)cc3)ccc2O1,-2,14,·,19[16.7 µM],4,99*
C[C@H](CO)N1C[C@H](C)[C@@H](CN(C)Cc2ccc(Oc3ccccc3)cc2)Oc2ccc(NC(=O)C3CC3)cc2CC1=O,0,17,·,13[16.7 µM],7,·

# Assay outcomes deposited in PubChem by Broad Institute.
